# From ChEMBL document CHEMBL1140191, “Lynamicins A-E, chlorinated bisindole pyrrole antibiotics from a novel marine actinomycete” (J Nat Prod, 2008)
# How the values were obtained:
# Herpesviridae sp. = assay: Antiviral activity against HSV; format: functional, organism-based
# [1] = tested on: Staphylococcus epidermidis; assay: Antibacterial activity against multi drug-resistant Staphylococcus epidermidis ATCC 700582 after 14 to 16 hrs by serial microbroth dilution method; format: functional
# Method in brief: (§1)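 Broth microdilution MIC per NCCLS standards in cation-adjusted Mueller-Hinton broth, without CO2. Final inoculum approximately 5 × 10^5 cfu/mL. Incubated 35 °C for 14-16 h. MIC taken as the lowest drug concentration preventing visible growth.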
# Staphylococcus aureus [2] = assay: Antibacterial activity against methicillin-sensitive Staphylococcus aureus ATCC 29213 after 14 to 16 hrs by serial microbroth dilution method; format: functional
# Method in brief: (§2)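 NCCLS broth microdilution in cation-adjusted Mueller-Hinton broth, no CO2 incubation. Final inoculum about 5 × 10^5 cfu/mL. Plates held at 35 °C for 14-16 h. MIC read as the lowest concentration with no visible bacterial growth.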
# [3] = tested on: Staphylococcus epidermidis; assay: Antibacterial activity against multi drug-resistant Staphylococcus epidermidis ATCC 700578 after 14 to 16 hrs by serial microbroth dilution method; format: functional; method in brief: as §1
# Streptococcus pneumoniae [4] = assay: Antibacterial activity against penicillin-resistant Streptococcus pneumoniae ATCC 51915after 14 to 16 hrs; format: functional
# Method in brief: (§3)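 Serial microbroth dilution MIC per NCCLS in cation-adjusted Mueller-Hinton broth II with lysed horse blood. Incubated in a CO2 incubator at 35 °C for 14-16 h. Final inoculum approximately 5 × 10^5 cfu/mL. MIC read as the lowest concentration with no visible growth.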
# Haemophilus influenzae [5] = assay: Antibacterial activity against Haemophilus influenzae ATCC […] after 14 to 16 hrs; format: functional
# Method in brief: (§4)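 Serial microbroth dilution (NCCLS) in Haemophilus Test Medium in a CO2 incubator. Final inoculum about 5 × 10^5 cfu/mL, 35 °C for 14-16 h. MIC is the lowest drug concentration preventing visible growth.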
# Enterococcus faecium = assay: Antibacterial activity against vancomycin-resistant Enterococcus faecium ATCC 700221 after 14 to 16 hrs by serial microbroth dilution method; format: functional; method in brief: as §1
# Haemophilus influenzae [6] = assay: Antibacterial activity against Haemophilus influenzae ATCC 49766 after 14 to 16 hrs; format: functional; method in brief: as §4
# Streptococcus pneumoniae [7] = assay: Antibacterial activity against penicillin-sensitive Streptococcus pneumoniae ATCC 49619 after 14 to 16 hrs; format: functional; method in brief: as §3
# Enterococcus faecalis = assay: Antibacterial activity against vancomycin-sensitive Enterococcus faecalis ATCC 29212 after 14 to 16 hrs by serial microbroth dilution method; format: functional; method in brief: as §2
# Escherichia coli = assay: Antibacterial activity against Escherichia coli imp permeable mutant after 14 to 16 hrs by serial microbroth dilution method; format: functional; method in brief: as §1
# Staphylococcus aureus [8] = assay: Antibacterial activity against methicillin-resistant Staphylococcus aureus ATCC 43300 after 14 to 16 hrs by serial microbroth dilution method; format: functional; method in brief: as §1
IC50 (Herpesviridae sp.),SMILES,MIC [1],MIC (Staphylococcus aureus [2]),MIC [3],MIC (Streptococcus pneumoniae [4]),MIC (Haemophilus influenzae [5]),MIC (Enterococcus faecium),MIC (Haemophilus influenzae [6]),MIC (Streptococcus pneumoniae [7]),MIC (Enterococcus faecalis),MIC (Escherichia coli),MIC (Staphylococcus aureus [8])
17.2 µg/mL,O=C(O)c1[nH]c(C(=O)O)c(-c2c[nH]c3ccccc23)c1-c1c[nH]c2ccccc12 [LYCOGALIC ACID A],–,–,–,–,–,–,–,–,–,–,–
17.2 µg/mL,COC(=O)c1[nH]c(C(=O)OC)c(-c2c[nH]c3ccccc23)c1-c1c[nH]c2ccccc12 [LYCOGARUBIN C],–,–,–,–,–,–,–,–,–,–,–
–,COC(=O)c1[nH]cc(-c2c[nH]c3ccc(Cl)cc23)c1-c1c[nH]c2ccc(Cl)cc12 [LYNAMICIN A],9.5 µM,4.3 µM,9.5 µM,57 µM,38 µM,19 µM,28 µM,57 µM,19 µM,16 µM,4.7 µM
–,COC(=O)c1[nH]cc(-c2c[nH]c3cc(Cl)c(Cl)cc23)c1-c1c[nH]c2ccc(Cl)cc12 [LYNAMICIN B],2.2 µM,1.8 µM,2.2 µM,18 µM,4.4 µM,4.4 µM,13 µM,18 µM,3.3 µM,13 µM,2.2 µM
–,Clc1cc2[nH]cc(-c3c[nH]cc3-c3c[nH]c4cc(Cl)c(Cl)cc34)c2cc1Cl [LYNAMICIN C],2.3 µM,2.5 µM,2.3 µM,46 µM,9.2 µM,4.6 µM,15 µM,46 µM,5.8 µM,15 µM,3.5 µM
–,COC(=O)c1[nH]c(C(=O)OC)c(-c2c[nH]c3ccc(Cl)cc23)c1-c1c[nH]c2ccc(Cl)cc12 [LYNAMICIN D],8.3 µM,6.2 µM,8.3 µM,42 µM,10 µM,17 µM,17 µM,50 µM,17 µM,> 67 µM,6.2 µM
–,COC(=O)c1[nH]c(C(=O)OC)c(-c2c[nH]c3ccc(Cl)cc23)c1-c1c[nH]c2ccccc12 [LYNAMICIN E],> 72 µM,> 45 µM,45 µM,> 72 µM,> 72 µM,> 54 µM,> 72 µM,> 72 µM,> 54 µM,> 72 µM,27 µM
